Reference: ChEMBL document CHEMBL3244005, “Troponoids. 3. Synthesis and antiallergy activity of N-troponyloxamic acid esters” (J Med Chem, 1979)

Columns and labels:
Rattus norvegicus [1] = experiment: Antiallergic activity in Sprague-Dawley CD rat assessed as inhibition of passive anaphylaxis-induced hind paw edema at 30 mg/kg, ip relative to control; format: functional; settings: Rattus norvegicus, Sprague-Dawley CD, ip, route intraperitoneal
Outline: (§1)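 Passive anaphylaxis (reaginic antibody) induced in rat hind paw: serum with reaginic antibody injected into left hind paw; antigen given intravenously 24 h later. Paw volume measured by mercury displacement; activity read as inhibition of paw edema versus controls. Test compounds given ip or po. Inhibition of 35% or more considered significant by Student's t test (p < 0.05).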

Rattus norvegicus [2] = experiment: Antiallergic activity in Sprague-Dawley CD rat passive anaphylaxis model assessed as hind paw edema volume at 10 mg/kg, ip relative to control; format: functional; settings: route intraperitoneal; outline: as §1
Rattus norvegicus [3] = experiment: Antiallergic activity in Sprague-Dawley CD rat assessed as inhibition of passive anaphylaxis-induced hind paw edema at 3 mg/kg, ip relative to control; format: functional; parameters: Activity: scale not given: the % may be the effect or the level left; settings: route intraperitoneal; outline: as §1
Rattus norvegicus [4] = experiment: Antiallergic activity in Sprague-Dawley CD rat passive anaphylaxis model assessed as hind paw edema volume at 3 mg/kg, ip relative to control; format: functional; settings: route intraperitoneal; outline: as §1
Rattus norvegicus [5] = experiment: Antiallergic activity in Sprague-Dawley CD rat passive anaphylaxis model assessed as hind paw edema volume at 30 mg/kg, po relative to control; format: functional; outline: as §1
Rattus norvegicus [6] = experiment: Antiallergic activity in Sprague-Dawley CD rat assessed as inhibition of passive anaphylaxis-induced hind paw edema at 10 mg/kg, ip relative to control; format: functional; settings: Rattus norvegicus, Sprague-Dawley CD, ip, route intraperitoneal; outline: as §1
Rattus norvegicus [7] = experiment: Antiallergic activity in Sprague-Dawley CD rat assessed as inhibition of passive anaphylaxis-induced hind paw edema at 30 mg/kg, po relative to control; format: functional; settings: for inhibition in vivo at 30 mg/kg: Rattus norvegicus, Sprague-Dawley CD, po; outline: as §1
Rattus norvegicus [8] = experiment: Drug metabolism in po dosed Sprague-Dawley CD rat passive anaphylaxis model assessed as 2-aminotropone level; format: ADME, organism-based; settings: in vivo
Rattus norvegicus [9] = experiment: Antiallergic activity in Sprague-Dawley CD rat assessed as inhibition of passive anaphylaxis-induced hind paw edema at 100 mg/kg, po relative to control; format: functional; settings: for inhibition in vivo at 100 mg/kg: Rattus norvegicus, Sprague-Dawley CD, po; outline: as §1
Rattus norvegicus [10] = experiment: Antiallergic activity in Sprague-Dawley CD rat assessed as inhibition of passive anaphylaxis-induced hind paw edema at 10 mg/kg, po relative to control; format: functional; outline: as §1
Rattus norvegicus [11] = experiment: Antiallergic activity in Sprague-Dawley CD rat passive anaphylaxis model assessed as hind paw edema volume at 10 mg/kg, po relative to control; format: functional; outline: as §1
[12] = Inhibition of beef heart PDE assessed as cyclic AMP level; parameters: species or system Bos taurus
Outline: (§2)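 PDE from beef heart or guinea pig lung assayed by earlier-described methods; protein measured by Lowry method. IC50 taken from a plot of percent inhibition vs log inhibitor concentration, as the concentration giving 50% reduction in reaction velocity relative to uninhibited controls.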

Rattus norvegicus [13] = experiment: Antiallergic activity in Sprague-Dawley CD rat assessed as inhibition of passive anaphylaxis-induced hind paw edema at 3 mg/kg, po relative to control; format: functional; outline: as §1
Rattus norvegicus [14] = experiment: Antiallergic activity in Sprague-Dawley CD rat passive anaphylaxis model assessed as hind paw edema volume at 3 mg/kg, po relative to control; format: functional; outline: as §1
Cavia porcellus [15] = species: Cavia porcellus; experiment: Stimulation of guinea pig lung adenylate cyclase activity at 1 x 10^-4 M after 15 mins relative to control
Cavia porcellus [16] = species: Cavia porcellus; experiment: Stimulation of guinea pig lung adenylate cyclase activity at 1 x 10^-3 M after 15 mins relative to control
Outline: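 Guinea pig lung adenyl cyclase preparation, chosen because it carries negligible cyclic nucleotide phosphodiesterase activity. Enzyme activity was read as cyclic AMP formation in the presence of test agent and compared with untreated control.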

Serum [17] = experiment: Drug metabolism in serum of Sprague-Dawley CD rat passive anaphylaxis model assessed as 2-[(Carboxycarbonyl)amino]-2,4,6-cycloheptatrien-l-one level at 0.23 mmol/kg, iv; format: ADME, cell-free
Outline: (§3)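 Rats given an iv bolus of 0.23 mmol/kg. Serum separated by centrifugation and stored frozen. Drug-derived material in serum quantified over time by UV measurement of 2-aminotropone. For 14C-labelled ester (label in ethyl group or oxalyl carbonyls), radioactivity counted in 0.2 mL serum after tissue-solubiliser digestion and scintillation fluid addition.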

Rattus norvegicus [18] = experiment: Antiallergic activity in Sprague-Dawley CD rat assessed as inhibition of passive anaphylaxis-induced hind paw edema at 1 mg/kg, ip relative to control; format: functional; settings: route intraperitoneal; outline: as §1
Cavia porcellus [19] = species: Cavia porcellus; experiment: Stimulation of guinea pig lung adenylate cyclase activity at 1 x 10^-5 M after 15 mins relative to control
Serum [20] = experiment: Drug metabolism in serum of Sprague-Dawley CD rat passive anaphylaxis model assessed as 2-aminotropone level at 0.23 mmol/kg, iv; format: ADME, cell-free; outline: as §3
Serum [21] = experiment: Drug metabolism in serum of Sprague-Dawley CD rat passive anaphylaxis model at 0.23 mmol/kg, iv; format: ADME, cell-free; outline: as §3
Blood = experiment: Drug metabolism in blood of Sprague-Dawley CD rat passive anaphylaxis model at 0.23 mmol/kg, iv; format: ADME, tissue-based; outline: as §3
[22] = Inhibition of guinea pig lung PDE assessed as cyclic AMP level; parameters: species or system Cavia porcellus; outline: as §2
Rattus norvegicus [23] = experiment: Antiallergic activity in Sprague-Dawley CD rat passive anaphylaxis model assessed as hind paw edema volume at 1 mg/kg, ip relative to control; format: functional; settings: route intraperitoneal; outline: as §1
[24] = Rattus norvegicus, Sprague-Dawley CD, po

Compound	inhibition in vivo at 30 mg/kg (Rattus norvegicus [1])	inhibition in vivo at 10 mg/kg (Rattus norvegicus [6])	inhibition in vivo at 100 mg/kg (Rattus norvegicus [9])	inhibition in vivo at 30 mg/kg (Rattus norvegicus [7])	also measured
COC(=O)C(=O)Nc1ccc(OC)c(=O)cc1	36%	–	–	–	–
O=C(O)C(=O)Nc1cccccc1=O	77%	89%	62%	–	Activity (Rattus norvegicus [2]): 0.12 mL; Activity (Rattus norvegicus [3]): 35%; Activity (Rattus norvegicus [4]): 0.75 mL; Activity (Rattus norvegicus [5]): 0.88 mL; inhibition (INH) (Rattus norvegicus [7]): 38%; Drug metabolism (Rattus norvegicus [8]): metabolite_detected; inhibition (INH) (Rattus norvegicus [10]): 38%; Activity (Rattus norvegicus [11]): 1.11 mL; IC50 [12]: 4330 µM
NC(CO)(CO)CO.O=C(O)C(=O)Nc1cccccc1=O	–	–	–	–	Activity (Rattus norvegicus [5]): 0.64 mL; inhibition (INH) (Rattus norvegicus [7]): 32%; inhibition (INH) (Rattus norvegicus [9]): 73%; inhibition (INH) (Rattus norvegicus [13]): 13%; inhibition (INH) (Rattus norvegicus [10]): 7%; Activity (Rattus norvegicus [11]): 0.88 mL; Activity (Rattus norvegicus [14]): 0.83 mL
O=C(Nc1cccccc1=O)C(=O)Oc1ccccc1	73%	68%	71%	31%	–
CCOC(=O)C(=O)Nc1cc(OC)cccc1=O	8%	–	53%	31%	–
CCOC(=O)C(=O)Nc1ccccc(NC)c1=O	83%	73%	–	0%	–
CNC[C@H](O)c1ccc(O)c(O)c1	–	–	–	–	Activity (Cavia porcellus [15]): 84%
CCOC(=O)C(=O)Nc1ccc(NC(=O)C(=O)OCC)c(=O)cc1	84%	93%	76%	61%	–
CCOC(=O)C(=O)Nc1c(Oc2ccccc2)ccccc1=O	0%	–	20%	–	–
Cn1c(=O)c2[nH]cnc2n(C)c1=O	–	–	–	–	Activity (Cavia porcellus [16]): 5%
O=C(O)c1cc(=O)c2c(OCC(O)COc3cccc4oc(C(=O)O)cc(=O)c34)cccc2o1 [CROMOLYN SODIUM]	77%	62%	–	–	–
CCOC(=O)C(=O)Nc1cccc(OC)cc1=O	67%	73%	48%	45%	–
CCOC(=O)C(=O)Nc1c(C)ccccc1=O	47%	–	37%	4%	–
CCOC(=O)C(=O)Nc1ccccc(-c2ccccc2)c1=O	72%	57%	0%	–	–
CCCCCOC(=O)C(=O)Nc1cccccc1=O	57%	61%	–	12%	–
CCOC(=O)C(=O)Nc1cccccc1=O	84%	80%	91%	79%	Activity (Rattus norvegicus [2]): 0.22 mL; inhibition in vivo at 3 mg/kg (Rattus norvegicus [3]; Rattus norvegicus, Sprague-Dawley CD, ip): 62%; Activity (Rattus norvegicus [4]): 0.41 mL; Drug metabolism (Serum [17]): metabolite_detected; inhibition in vivo at 1 mg/kg (Rattus norvegicus [18]): 16%; Activity (Rattus norvegicus [5]): 0.17 mL; Activity (Cavia porcellus [19]): 0%; Drug metabolism (Serum [20]): metabolite_notdetected; Drug metabolism (Serum [21]): metabolite_detected; Drug metabolism (Blood): metabolite_detected; Drug metabolism (Rattus norvegicus [8]): metabolite_detected; IC50 [22]: 1940 µM; inhibition in vivo at 3 mg/kg (Rattus norvegicus [13]; [24]): 50%; inhibition in vivo at 10 mg/kg (Rattus norvegicus [10]; [24]): 75%; Activity (Rattus norvegicus [23]): 0.95 mL; Activity (Cavia porcellus [15]): 7%; Activity (Rattus norvegicus [11]): 0.24 mL; IC50 [12]: 1520 µM; Activity (Rattus norvegicus [14]): 0.47 mL
CCOC(=O)C(=O)Nc1ccccc(N(C)C(=O)C(=O)OCC)c1=O	51%	26%	0%	6%	–
